Assay outcomes from PubChem BioAssay.
SUMO1-SIM PPI = SUMO1-SIM interaction modulation; P63165; SUMO1 binding to a labelled peptide, TR-FRET, 1 h; inhibition, % at 20 µM; 0.33% of 360,000 active; AID 602429; in the data active = inhibition above about 37%
Target sequence (P63165 whole entry, looked up): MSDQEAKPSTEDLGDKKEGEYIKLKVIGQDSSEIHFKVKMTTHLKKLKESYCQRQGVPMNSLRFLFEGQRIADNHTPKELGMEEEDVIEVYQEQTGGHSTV
HKDC1 inhibitor = inhibitors of human hexokinase HKDC1 | Q2TB90 | recombinant HKDC1, G6PDH/diaphorase resazurin coupled fluorescence | inhibition, % at 20 µM | 0.16% of 340,000 active | AID 493160;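 active = inhibition above about 35% when tested at 20 µM, limit read from the data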;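 also: plate controls were DMSO wells with enzyme for no effect and DMSO wells lacking enzyme for full effect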
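Assay system – recombinant HKDC1 (HK5) hexokinase enzyme, produced in-house · Input – HKDC1 at 5 µg/mL · Reagent – glucose plus 1 mM ATP as hexokinase substrates · Timing – 90 min reaction incubation at room temperature, dark · Measured by – G6PDH/diaphorase-coupled fluorescence, 1 mM NADP, 100 µM resazurin, 525/613 nm · Benchmarks – DMSO-enzyme wells negative, buffer-substituted wells positive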
DNMT1 block = inhibitors of human DNMT1. DNMT1 molecular beacon, Hinp1I cleavage, fluorescence. 0.83% of 360,000 active. inhibition (reported as % activation of signal), % at 10 µM. P26358; in the data active = inhibition above about 50%
LMPTP block = blocks human LMPTP phosphatase; 0.22% of 360,000 active; inhibition, % at 20 µM; recombinant LMPTP-A, OMFP fluorogenic substrate, fluorescence intensity; AID 651560; P24666;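 active = compounds that cut the enzyme signal by at least half of the control window in the single-dose screen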;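 also: plate controls were DMSO wells with enzyme plus substrate for no effect and substrate without enzyme for full effect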
Target sequence (P24666 whole entry, looked up): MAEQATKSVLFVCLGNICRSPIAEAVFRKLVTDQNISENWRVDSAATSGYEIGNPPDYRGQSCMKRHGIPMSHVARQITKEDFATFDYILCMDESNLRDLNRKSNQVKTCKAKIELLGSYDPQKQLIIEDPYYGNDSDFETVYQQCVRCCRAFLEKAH
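material = LMPTP-A | quantity = 0.625 nM enzyme | reagent = OMFP substrate, 400 µM final | buffer or medium = Bis-Tris pH 6.0, DTT, detergent | detection = endpoint fluorescence intensity from OMFP dephosphorylation | dosing = single 20 µM dose | read-out basis = % inhibition relative to no-enzyme and uninhibited control wells | control set = no-enzyme and uninhibited controls | timing = 50 min at room temperature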
STEP inh = blocks human striatal-enriched tyrosine phosphatase; 0.25% of 360,000 active; P54829; recombinant STEP, OMFP fluorogenic substrate, fluorescence; AID 588621; inhibition, % at 20 µM;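 active = inhibition at 20 µM, scaled per plate between control wells, above about 37%, limit read from the data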;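 also: 0% = DMSO with enzyme and substrate and 100% = substrate only without enzyme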
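medium = Bis-Tris buffer pH 6.0, 2.5 mM DTT, 0.005% Tween 20 | test system = STEP (striatal-enriched tyrosine phosphatase) enzyme, cell-free | measure = normalized % inhibition | compound dosing = 20 µM, 1% DMSO | also added = 25 µM OMFP | schedule = reaction 20 min, ambient temperature | measured by = fluorescence read at 480 nm ex / 540 nm em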
Scp1 inh = inhibitors of human Scp-1 phosphatase | Q9GZU7 | Recombinant Scp1, phosphopeptide, malachite green phosphate absorbance | inhibition, % at 20 µM | 0.88% of 340,000 active | AID 493091;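 active = inhibition above about 50% at 20 µM, limit read from the data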;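 also: plate controls were DMSO wells with enzyme for no effect and wells lacking enzyme for full effect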
Target sequence (Q9GZU7 76-261 limits assumed): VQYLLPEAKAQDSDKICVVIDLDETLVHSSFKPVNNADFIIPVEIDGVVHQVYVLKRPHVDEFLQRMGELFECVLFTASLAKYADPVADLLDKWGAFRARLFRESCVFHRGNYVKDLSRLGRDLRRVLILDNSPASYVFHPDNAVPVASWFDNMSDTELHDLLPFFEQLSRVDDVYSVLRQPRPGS
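Material: truncated SCP-1 phosphatase (76-261aa) / Buffer or medium: 50 mM Tris acetate pH 5.5, 0.005% Tween-20, 10 mM MgCl2 / Compound dosing: one concentration, 20 µM, with 1.0% DMSO / Incubation: 45 min room-temperature reaction, 5 min colour, 30 min stabiliser / Detection: colorimetric free-phosphate detection, absorbance 630 nm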
DNMT1 interf DR = beacon fluorescence artifact, dose response counter-screen; IC50, µM; 200 tested, under 10 active; shares compounds with DNMT1 block; molecular beacon fluorescence, spectral interference counter-screen; AID 602382
DNMT1 confirm = confirmation of human DNMT1 inhibitors; shares compounds with DNMT1 block; DNMT1 molecular beacon HinP1I cleavage, fluorescence; inhibition, % at 10 µM; 8% of 2,300 active; AID 602385;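 active = average inhibition of at least 30% in the single-concentration confirmation test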
Beacon interf = shows spectral interference in the DNMT1 beacon assay. shares compounds with DNMT1 block. DNMT1 molecular beacon spectral interference counterscreen, fluorescence 485/520. activation (fluorescence interference), % at 10 µM. 1% of 2,300 active. AID 602387;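 active = activation of at least 30% at 10 µM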;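 also: DNMT1 catalytic domain with a HinP1I cleavage step and a FAM/dabcyl DNA beacon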
STEP conf = STEP (human) phosphatase inhibition, single concentration confirmation | inhibition, % at 20 µM | recombinant STEP, OMFP fluorogenic substrate, fluorescence | shares compounds with STEP inh | 32% of 520 active;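 also: 0% = enzyme with substrate plus DMSO and 100% = substrate without enzyme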
* = called active by the depositor; · = no result given. Most compounds without a hit are left out; they make up all but 1.8% or so of the library. Unless noted, no rule for the calls is given here.

SMILES	SUMO1-SIM PPI	HKDC1 inhibitor	DNMT1 block	LMPTP block	STEP inh	Scp1 inh	STEP conf	others
O=C(Nc1nnc(-c2ccc(Cl)cc2)o1)c1nc2ccccc2s1	6.8	-4.1	-12.2	15.1	72.1*	-9.8	5.2
Cc1cccnc1C1=NOC(Cc2ccccc2)C(=O)N1CCOc1ccc(F)cc1 (centres undefined)	0.6	·	5.4	2.5	-1.6	·	·
Cc1cccc(NC(=O)c2cc3c(=O)n4ccccc4nc3s2)c1	29.5	5.0	40.9	8.2	83.7*	6.6	-0.5
O=c1c2c3nc4ccccc4nc3n(-c3ccc4c(c3)OCCO4)c2ncn1C1CCCC1	-13.8	47.8*	71.7*	26.1	51.2*	84.8*	-2.8	DNMT1 confirm=2.7;Beacon interf=-6.3
CCOc1ccc(/C=N/NC(=O)c2[nH]c3ccc(C)cc3c2C)cc1	22.7	0.4	-6.6	30.4	79.7*	-4.5	6.3
CN1CCN(S(=O)(=O)c2cccc(C(=O)Nc3cc(Cl)ccc3N3CCOCC3)c2)CC1	3.1	-13.2	-3.1	-0.4	4.0	-3.4	·
COCCn1c(SCCN2CCOCC2)nc2c1c(=O)[nH]c(=O)n2C	0.4	-8.3	-1.9	-2.4	60.4*	2.4	28.7
O=C(Nc1c2n(c(=S)n(-c3ccccc3)c1=O)CCCCC2)c1ccccc1	0.4	-6.5	1.4	-1.0	5.0	-3.5	·
NC(N)=NCCCS(=O)(=O)Nc1ccc(Nc2c3ccccc3nc3cc([N+](=O)[O-])ccc23)cc1	26.2	7.8	66.6*	63.2*	47.8*	4.7	6.0	DNMT1 interf DR=>99;DNMT1 confirm=71.7*;Beacon interf=-16.1
O=C1C=CC(n2cc(F)c(=O)[nH]c2=O)O1 (centres undefined)	4.6	·	44.8	1.3	4.2	·	·
O=C(Nc1cccc(O)c1)C1CC(c2cccc(Br)c2)=NO1 (centres undefined)	-9.5	-6.2	3.5	-0.7	78.7*	-9.5	7.4
Cc1ccc([C@@H]2CC(=O)[C@@H]3CN(S(=O)(=O)c4ccc(C)cc4)[C@H](c4ccccc4)C[C@@H]3N2S(=O)(=O)c2ccc(C)cc2)cc1	6.5	·	-7.3	0.9	-0.6	·	·
CCc1ccccc1NC(=O)N1CCCC(CCC(=O)N(C)CCc2ccccn2)C1 (centres undefined)	2.2	-3.8	1.0	1.4	117.0*	-3.9	12.2
COc1ccc(NC(=S)N(CCCN2CCC(C)CC2)Cc2cccs2)cc1Cl	-2.5	-3.8	-3.3	-0.4	56.2*	-4.2	27.0*
COc1ccc(OC)c(N2C(=O)[C@@H]3C(c4ccccc4Cl)=NO[C@@H]3C2=O)c1	13.1	12.0	114.5*	27.2	55.1*	47.6	79.7*	DNMT1 interf DR=>99;DNMT1 confirm=60.5*;Beacon interf=2.0
Brc1cnc2nc(SCc3nc4ccccc4[nH]3)[nH]c2c1	2.1	4.2	-1.3	0.1	3.2	-7.9	·
CC(C)c1ccc(N2C(=O)C(Cl)=C(N3CCOCC3)C2=O)cc1	-26.8	-4.6	-0.3	0.8	42.2*	-7.1	-7.1
C#CCN1C(=O)S/C(=C\c2ccc(-c3ccc(Cl)c(C(=O)O)c3)o2)C1=O	-1.3	4.7	14.4	0.3	13.7	37.9	·
CN(C)c1ccc(C(C(=O)NC2CCCCC2)N(Cc2ccco2)C(=O)c2snc(C(N)=O)c2N)cc1 (centres undefined)	-11.2	-0.5	-3.0	2.7	1.4	-4.4	·
Cc1ccc(NC(=O)CSC2=C(C#N)C(c3ccco3)C3=C(CCCC3=O)N2)cc1 (centres undefined)	-9.3	3.1	-3.5	1.6	-3.7	-11.3	·
CCN1CCN(C(=S)c2ccc(Cl)c(Cl)c2)CC1	0.6	-2.0	2.1	-0.8	90.9*	-9.0	51.4*
Cc1ccc(C)c(NC(=O)c2ccc3c(=O)n4c(nc3c2)CCC4)c1	2.9	1.5	4.0	-0.6	-0.1	-7.6	·
N/C(=N\OC(=O)CCCc1ccccc1)c1cccc([N+](=O)[O-])c1	-22.2	-2.8	-2.8	1.5	55.2*	-9.6	14.6
O=C(O)CCCC(=O)Nc1ccc(Cl)cc1	13.0	-10.4	1.3	0.7	0.5	-0.9	·
C[C@@H](NC(=O)c1ncn2c1c(=O)[nH]c1ccc(Br)cc12)c1ccccc1	-22.4	·	93.0*	57.6*	50.0*	·	-1.1	DNMT1 confirm=4.4;Beacon interf=-0.1
SMILES	SUMO1-SIM PPI	HKDC1 inhibitor	DNMT1 block	LMPTP block	STEP inh	Scp1 inh	STEP conf	others
O=C1C=CC(=Nc2ccc3c(c2)Cc2cc(F)ccc2-3)O1	7.9	-0.8	-16.5	1.0	-0.1	10.6	·
CCN(CC(=O)Nc1ccc(NC(C)=O)cc1)C(=O)C1COc2ccccc2O1 (centres undefined)	1.8	-0.8	-1.5	-0.1	3.5	-1.6	·
Cc1csc2c(=O)sc(NC(=O)c3ccc(F)cc3Cl)nc12	5.9	2.0	-1.0	2.7	6.4	44.6	·
C=C1/C=C(\C)C(C)(O)CC(O)CC(=O)C(O)C(O)C(C)CC(C)OC(=O)/C(C)=C/CC/C=C/C(OC)C(O)CC(C)C1 (centres undefined)	2.2	5.9	-4.7	-0.3	0.7	-1.6	·
COc1ccccc1CNc1nc(NCc2cccc(OC)c2OC)c2sccc2n1	-3.6	·	-6.0	37.1	1.6	·	·
O=c1c2ccccc2nc2sc(Nc3cccc(Cl)c3)nn12	-229.6	-1.3	107.3*	71.9*	70.1*	41.2	10.5	DNMT1 confirm=-0.4;Beacon interf=0.5
CCCC(=O)Nc1cc(-c2nn(C)c(=O)c3ccccc23)ccc1N1CCOCC1	-2.1	-4.6	9.5	-2.0	42.1*	23.1	8.7
O=C1NC[C@@H](CCCCN2C[C@H](Cc3ccccc3)N(CCc3ccccc3)C(=O)C2=O)N(CCc2ccccc2)C1=O	-1.3	·	·	-0.5	·	·	·
CSc1ccc(CN2CCC2(C)C(=O)Nc2cccc(Oc3ccccc3)c2)cc1 (centres undefined)	-6.0	·	3.0	4.1	2.2	·	·
COc1ccc(CN2CCN(c3ccccc3OC)CC2)cc1OC	-4.8	-8.3	66.6*	-0.9	91.1*	0.4	-4.2	DNMT1 confirm=0.5;Beacon interf=4.3
O=C(COC(=O)c1ccccc1Nc1ccccc1)NCc1ccco1	1.7	-6.3	-2.2	0.0	-1.4	-7.2	·
CCN1CCN(C(=S)c2ccc(-c3ccccc3)cc2)CC1	-1.3	-3.1	0.3	-0.5	42.5*	-1.1	25.4
